This is a sample that favours compounds with a hit; in the whole collection about 2.7% have one here.
MC4R ag barr: MC4R agonists recruiting beta-arrestin, primary screen, cell-based, luminescence, agonist arm of biased-ligand search; Melanocortin receptor 4 (Homo sapiens), P32245; activation, % at 8.9 µM; 360,000 compounds, 0.98% hits; AID 540308, 2011; U2OS MC4R beta-arrestin complementation; percent of melanotan II response, DMSO zero;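 active means activation above a per-plate cutoff, the mean activation of sample wells on that plate plus 3 SD, cut at about 8% in these data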
PREPL inh: PREPL enzyme inhibitors, primary screen, biochemical, fluorescence polarization; Prolyl endopeptidase-like (Homo sapiens), Q4J6C6; recombinant PREPL, fluorescence polarization activity-based probe; inhibition, % at 5.96 µM; 320,000 compounds, 0.68% hits; AID 2751, 2010; in the data active means inhibition above about 43%;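 further: 0% = enzyme with DMSO and 100% = wells lacking enzyme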
Target sequence (Q4J6C6 whole entry, looked up): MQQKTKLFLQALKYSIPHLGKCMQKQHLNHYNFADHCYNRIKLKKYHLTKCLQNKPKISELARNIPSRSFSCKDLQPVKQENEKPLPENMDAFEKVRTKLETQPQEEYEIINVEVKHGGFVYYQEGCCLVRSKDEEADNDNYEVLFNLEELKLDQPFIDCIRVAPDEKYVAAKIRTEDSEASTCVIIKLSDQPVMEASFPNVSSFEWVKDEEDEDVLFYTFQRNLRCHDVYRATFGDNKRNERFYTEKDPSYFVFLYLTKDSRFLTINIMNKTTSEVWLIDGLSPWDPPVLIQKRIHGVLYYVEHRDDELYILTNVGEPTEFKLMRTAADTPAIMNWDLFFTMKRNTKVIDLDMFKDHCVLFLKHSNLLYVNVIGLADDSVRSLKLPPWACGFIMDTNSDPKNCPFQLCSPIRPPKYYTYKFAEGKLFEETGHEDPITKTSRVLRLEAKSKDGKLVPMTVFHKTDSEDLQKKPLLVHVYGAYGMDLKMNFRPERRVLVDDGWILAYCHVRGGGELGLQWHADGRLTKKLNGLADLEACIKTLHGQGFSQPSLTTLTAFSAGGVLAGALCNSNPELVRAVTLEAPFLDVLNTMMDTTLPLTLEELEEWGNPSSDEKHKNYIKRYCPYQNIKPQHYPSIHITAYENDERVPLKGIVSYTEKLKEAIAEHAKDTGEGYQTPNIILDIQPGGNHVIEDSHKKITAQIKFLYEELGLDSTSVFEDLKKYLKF
MC4R antag cAMP: MC4R antagonists of cAMP signaling, primary screen, cell-based, TR-FRET, antagonist arm of biased-ligand search | Melanocortin receptor 4 (Homo sapiens), P32245 | MC4R-expressing cells, MTII-stimulated cAMP, LANCE TR-FRET | inhibition, % at 6.5 µM | 360,000 compounds, 0.48% hits | AID 540295, 2011;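 active means inhibition above its plate's cutoff, the mean of tested wells on that plate plus 3 SD, cut at about 29% in these data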;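 further: 0% = Melanotan II alone and 100% = Melanotan II plus saturating MCL0020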
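System: U2OS cells stably expressing human melanocortin 4 receptor (MC4R). Reagent: Melanotan II challenge after compound preincubation. Doses: 6.5 µM. Times: 30-min compound, 1-h challenge, 1-h detection, room temperature. Measured by: TR-FRET with Eu-cAMP and labeled anti-cAMP, 671 nm. Replicates: singlicate.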
HTR2A ag: mouse Htr2a agonists via beta-arrestin recruitment, primary screen, cell-based, luminescence | 5-hydroxytryptamine receptor 2A (Mus musculus), P35363 | CHO-K1 mHTR2A beta-arrestin complementation; percent of 30 µM serotonin response | activation, % at 7.6 µM | 360,000 compounds, 0.66% hits;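 active means activation above a run cutoff, the mean activation of all tested compounds plus 3 SD, cut at about 14% in these data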;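 further: 0% = plate median of compound wells and 100% = 30 µM serotonin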
Lipid droplet: inhibitors of hepatocyte lipid droplet formation, primary screen, imaging, high-throughput imaging, BODIPY stain. AML12 mouse hepatocytes, oleate lipid droplets. inhibition, % at 6.5 µM. 240,000 compounds, 0.4% hits;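 active means lipid droplet intensity inhibited by at least 50%, with more than 500 cells counted; inconclusive means wells with under 300 cells, treated as cytotoxic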
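Assay system: AML12 hepatocytes (mouse); Probe or stimulus: oleic acid at 100 µM to induce lipid droplet formation; Dosing: compound at 6.5 µM only; Schedule: compound with oleate, overnight; Detection: fluorescence imaging, 20x objective, two fields per well; Measure: % inhibition of lipid droplet signal.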
NTR1 ag: agonists of human NTR1, primary screen, imaging, U2OS cells, beta-arrestin-GFP, high content; 330,000 compounds, 0.17% hits; AID 493036, 2011; NTR1-U2OS beta-arrestin-GFP spot imaging, agonist mode; Neurotensin receptor type 1 (Homo sapiens), P30989; activation, % at 20 µM;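 active means activation at or above 40% of the spot to cytoplasm intensity ratio, with at least 20 cells analyzed; inconclusive means wells under 20 cells, flagged as cytotoxic or low count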;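 further: 0% = DMSO without peptide and 100% = 100 nM NTR1 peptide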
MC4R barr ag: MC4R beta-arrestin agonists, retest, confirmation, cell-based, luminescence, U2OS; shares compounds with MC4R ag barr; U2OS MC4R beta-arrestin recruitment; scaled DMSO 0%, Melanotan II 100%; activation, % at 8.9 µM; 2,400 compounds, 31% hits; AID 602192, 2012;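 active means mean activation across replicates above the hit cutoff set in the earlier primary screen, cut at about 8% in these data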
MOR DOR agonist: agonists of MOR-DOR heterodimerization, counter-screen for MC4R biased agonist project, cell-based, luminescence | shares compounds with MC4R ag barr | U2OS PathHunter beta-arrestin, beta-gal luminescence; percent of deltorphin B response, DMSO zero | activation, % at 9.2 µM | 2,400 compounds, 5.8% hits;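 active means mean activation across replicates exceeds the hit threshold derived in the earlier primary screen, cut at about 18% in these data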;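 further: 100% = deltorphin B at 0.9 µM final and 0% = DMSO alone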
Active calls of the source: *; ? = inconclusive; . = not tested or not shown.

SMILES	MC4R ag barr	PREPL inh	MC4R antag cAMP	HTR2A ag	Lipid droplet	NTR1 ag	MC4R barr ag	MOR DOR agonist
Cc1nn(-c2nc3ccccc3s2)c(N)c1Sc1ccc(F)cc1	14.7*	-4.3	0.2	-3.4	.	0.3	1.3	3.6
COc1ccc(NC(=O)C2CC(c3ccc(Cl)cc3)=NO2)cc1OC (stereo unspecified)	0.0	38.1	12.6	-9.9	.	1.8	.	.
O=C(Nc1ccc2ccccc2c1)c1ccccc1Cl	-2.9	.	8.4	0.5	.	.	.	.
CC(=O)Nc1sc2c(c1C(c1ccc(Cl)cc1)N1CCOCC1)CCCC2 (stereo unspecified)	-0.3	7.9	17.6	-4.4	-3.6	9.7	.	.
O=C(Nc1nccs1)c1ccc(S(=O)(=O)N2CCOCC2)cc1	-3.2	4.4	2.4	5.6	-0.2	0.0	.	.
O=C(CO/N=C/c1ccccc1OC(F)F)N1CCc2ccccc21	10.8*	8.5	24.3	-2.4	-2.5	-0.4	-2.0	9.8
CC(C)[C@@H](C(=O)N[C@@H](C(=O)O)c1ccccc1)N1C(=O)N2CCc3c([nH]c4ccccc34)[C@@]2(C)C1=O	-0.6	7.1	3.8	-1.8	1.5	-1.0	.	.
COc1ccc(-c2nc(C(N)=O)c3[nH]c(=O)n(-c4cccc(Cl)c4)c3n2)cc1OC	12.9*	.	-3.4	3.0	-19.2	.	10.8*	12.2
CC1CCCCN1S(=O)(=O)c1ccc(S(=O)(=O)N2CCN(c3ccccc3)CC2)cc1 (stereo unspecified)	9.8*	-41.8	2.4	0.8	-13.7	9.2	15.2*	4.0
Cc1ccc(-c2nn(-c3ccc(F)cc3)cc2C(=O)N(C)CC(=O)Nc2ccc(N3CCOCC3)cc2)cc1	-3.6	2.6	4.8	2.6	.	3.0	.	.
O=C(CCCn1c(SCC(=O)c2ccc(Cl)cc2)nc2ccccc2c1=O)NCc1ccco1	18.8*	-1.9	9.9	-2.8	.	7.8	1.3	29.4*
C=CCOC(=O)C1=C[C@@H](c2ccc(C(F)(F)F)cc2)[C@H](CCCO)[C@@H](OCC)O1	4.1	1.4	1.0	6.1	-15.3	5.0	.	.
Cc1ccccc1OCCn1cc(/C=C(\C#N)C(=O)NCc2ccco2)c2ccccc21	25.6*	5.2	4.2	-3.3	20.1	3.0	12.0*	6.0
COc1ccc2o/c(=N\O)c(C(=O)Nc3ccccc3OC)cc2c1	4.4	2.2	-13.9	2.6	-9.0	12.9	.	.
Cc1ccccc1NC(=O)c1oc(=O)c2ccccc2c1-c1ccccc1	-0.8	-11.2	-3.2	-4.2	-4.9	1.1	.	.
COc1ccc(C)cc1NC(=O)COC(=O)c1ccc2c(c1)OCCO2	10.0*	-11.8	1.0	4.3	.	1.1	-1.7	16.8
Cc1ccccc1-c1n[nH]nc1C1=CC(=O)CC(C)(C)C1	1.9	.	5.7	-1.9	.	.	.	.
CC(C)c1ccc(NC(=O)Nc2nc(C(N)c3ccccc3)cs2)cc1 (stereo unspecified)	5.2	.	-1.4	4.6	.	.	.	.
CN1CCN(S(=O)(=O)c2csc(C(N)=O)c2)CC1	0.4	-3.8	6.4	8.8	-2.8	-0.3	.	.
COc1cccc(Nc2nc(C(N)Cc3ccc(C(F)(F)F)cc3)cs2)n1 (stereo unspecified)	12.2*	.	-6.4	2.6	.	.	4.6	10.6
Cc1ccc(/C=N\NC(=O)C2CN(S(=O)(=O)c3ccccc3)CCN2S(=O)(=O)c2ccccc2)cc1 (stereo unspecified)	-1.9	-2.7	8.2	-2.0	2.0	4.6	.	.
COc1cccc(/C=N/NC(=O)c2cc(-c3ccccn3)nc3ccccc23)c1O	-0.9	10.9	2.2	-2.1	.	2.0	.	.
CCOc1cc(C(=O)NC(C)CCc2ccccc2)cc(OCC)c1OCC (stereo unspecified)	14.1*	0.6	8.8	-1.1	.	-0.2	3.7	8.1
Cc1nc2ccc(F)cc2cc1C(=O)Nc1ccc(Cl)c(Cl)c1	9.9*	0.9	-1.3	-0.6	-2.3	.	-2.1	6.2
Cc1cccc(NC(=O)c2oc(=O)c3ccccc3c2-c2ccccc2)c1C	11.1*	-10.9	9.7	6.2	0.6	3.2	1.0	3.4
SMILES	MC4R ag barr	PREPL inh	MC4R antag cAMP	HTR2A ag	Lipid droplet	NTR1 ag	MC4R barr ag	MOR DOR agonist
CN(C)c1nc(/C=C(\C#N)C(N)=O)c(Cl)n1-c1ccc(F)cc1	-2.1	16.6	-8.7	-3.2	-13.4	1.2	.	.
Cc1cc(NC(=O)c2noc3c2CCCCC3)nn1Cc1ccc(Cl)cc1	11.6*	-4.3	2.2	-0.4	-8.4	5.4	2.8	4.7
COc1ccc(Cn2c(C)c(C)c(C#N)c2NC(=O)Nc2cccc(Cl)c2)cc1	20.9*	5.7	-6.9	-5.9	.	-1.7	3.3	6.4
O=S1(=O)CCOC[C@H](CC2CCCCC2)N1Cc1ccccc1Br	1.9	0.0	10.2	4.7	-14.5	22.6	.	.
COc1ccc(CNC(=O)CCCCCn2c(SCC#N)nc3cc4c(cc3c2=O)OCO4)cc1	19.3*	7.6	8.3	0.3	56.3*	4.2	-1.5	3.4
Cc1ccc([N+](=O)[O-])cc1S(=O)(=O)NCCc1cn2ccccc2n1	-0.5	-4.3	6.9	5.2	13.1	-0.5	.	.
Cc1ccc(C2=NN(C(=O)c3cccs3)C(c3ccccc3O)C2)cc1 (stereo unspecified)	17.8*	11.6	9.7	-1.0	14.8	5.4	30.2*	4.5
CCCc1c(C(=O)NNc2cc(C(F)(F)F)ccc2Cl)cnn1-c1ccccc1	27.0*	0.2	2.7	-0.6	0.8	5.6	5.8	6.5
CS(=O)(=O)N1CCN(c2ccc(NC(=O)c3ccc(-c4ccc(Cl)cc4)o3)cc2)CC1	12.0*	7.6	0.9	1.3	-3.6	15.5	-0.6	8.7
NC(Cc1ccc(Cl)cc1)c1csc(Nc2cc(Oc3ccccc3)ncn2)n1 (stereo unspecified)	6.7	.	-1.4	-2.6	.	.	.	.
